Experiment [1] concerns Mus musculus. Kind of experiment: (§1) In vivo inhibition of hormone-dependent MXT mammary tumor in mice. In kind it is functional. The method in brief:
(§2)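 MXT tumor pieces (~2 mm3) implanted sc into female 8-week-old BDF1 mice, randomized into groups of 10. From day 1 after transplant, compound in olive oil given sc 3 times weekly (equimolar doses) for 6 weeks. Tumors excised and weighed. T/C % = treated/solvent-control tumor weight × 100 (mean of 10); uterus T/C also recorded.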

For experiment [2], the system named is Mus musculus. The experiment is described as §1. In kind it is functional. The gist of the method:
as §2
The source holds these as a separate data set.

The target in experiment [3] is T1, Estrogen receptor (Mus musculus) (UniProt O08537+P19785). Nature of the experiment: […] estrogenic effect in immature mice at 500 ug. In kind it is functional. The method in brief: (§3)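 Uterotrophic assay in immature female NMRI mice (10–12 g at start; 10 per group). Test compound in olive oil given sc daily for three consecutive days. Uteri removed 24 h after the last injection, fixed in Bouin's solution, dried and weighed. Estrogenic effect read as stimulation of uterine growth.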
T1 sequence (O08537 whole entry, looked up): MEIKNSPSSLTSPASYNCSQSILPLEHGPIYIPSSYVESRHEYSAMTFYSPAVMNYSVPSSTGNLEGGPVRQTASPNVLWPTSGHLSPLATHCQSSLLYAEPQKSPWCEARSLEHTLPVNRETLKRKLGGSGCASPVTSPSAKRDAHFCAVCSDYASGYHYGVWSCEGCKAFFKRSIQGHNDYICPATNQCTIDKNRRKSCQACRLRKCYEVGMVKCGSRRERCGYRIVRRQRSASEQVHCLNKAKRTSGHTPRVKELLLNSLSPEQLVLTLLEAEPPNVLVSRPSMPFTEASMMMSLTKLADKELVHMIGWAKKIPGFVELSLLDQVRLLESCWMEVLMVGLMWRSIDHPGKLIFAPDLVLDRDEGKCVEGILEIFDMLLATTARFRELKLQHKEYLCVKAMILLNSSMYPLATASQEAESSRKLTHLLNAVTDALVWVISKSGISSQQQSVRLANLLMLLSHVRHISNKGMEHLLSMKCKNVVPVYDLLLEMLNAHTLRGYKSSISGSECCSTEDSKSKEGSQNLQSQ
T1 sequence (P19785 whole entry, looked up): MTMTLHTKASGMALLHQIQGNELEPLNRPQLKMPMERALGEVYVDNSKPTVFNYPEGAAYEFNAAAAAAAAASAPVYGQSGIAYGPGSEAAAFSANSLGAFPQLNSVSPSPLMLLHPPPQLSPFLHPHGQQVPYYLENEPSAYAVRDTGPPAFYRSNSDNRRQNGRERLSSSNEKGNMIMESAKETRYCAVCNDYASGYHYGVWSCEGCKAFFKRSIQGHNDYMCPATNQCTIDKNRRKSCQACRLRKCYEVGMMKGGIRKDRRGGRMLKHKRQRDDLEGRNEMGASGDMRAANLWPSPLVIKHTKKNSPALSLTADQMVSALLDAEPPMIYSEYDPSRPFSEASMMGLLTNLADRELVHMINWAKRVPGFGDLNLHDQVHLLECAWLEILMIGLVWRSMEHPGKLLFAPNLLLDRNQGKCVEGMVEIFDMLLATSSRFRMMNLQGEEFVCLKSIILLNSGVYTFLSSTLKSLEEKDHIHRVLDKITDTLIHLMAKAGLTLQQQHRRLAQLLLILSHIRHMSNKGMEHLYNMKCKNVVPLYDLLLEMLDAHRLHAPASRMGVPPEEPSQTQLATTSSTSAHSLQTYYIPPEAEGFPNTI

Experiment [4] has as its target T1, Estrogen receptor (Mus musculus). Kind of experiment: […] estrogenic effect in immature mice at 1 ug. In kind it is functional. The gist of the method: as §3
For experiment [5] the target is unchanged. Kind of experiment: In vivo anti-estrogenic effect in immature mice at 100 ug. In kind it is functional, organism-based. The gist of the method:
(§4)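 Antiuterotrophic assay in immature female NMRI mice (10–12 g; 10 per group) with estrone-stimulated uterine growth. Test compound in olive oil given sc daily for 3 consecutive days. Uteri taken 24 h after the final dose, Bouin-fixed, dried and weighed. Antiestrogenic effect measured as inhibition of the estrone-driven uterine growth.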

The target is the same in experiment [6]. Nature of the experiment: In vivo anti-estrogenic effect in immature mice at 0.5 ug. In kind it is functional, organism-based. The gist of the method:
as §4

Experiment [7] shares this target. Nature of the experiment: In vivo anti-estrogenic effect in immature mice at 5 ug. In kind it is functional, organism-based. The gist of the method:
as §4

A word on the T/C: it is the ratio of treated to control. For `CC/C(=C(\c1ccccc1)c1ccc(OC(C)=O)c(OC(C)=O)c1)c1cccc(OC(C)=O)c1`, the T/C with Mus musculus [1] is reported as 115%; in the experiment with Mus musculus [2] it was 82%.

Turning to `CC/C(=C(/c1ccccc1)c1ccc(OC(C)=O)c(OC(C)=O)c1)c1ccccc1`, the values for the T/C with Mus musculus [1] and with Mus musculus [2] were 106% and 17%, respectively. The molecule further gave an estrogenic effect in experiment [3] of 66%.

Turning to `CC/C(=C(\c1ccccc1)c1ccc(OC(C)=O)c(OC(C)=O)c1)c1ccc(OC(C)=O)cc1`, the T/C in the experiment on Mus musculus [1] was found to be 113%; in the experiment with Mus musculus [2] it was 40%.

What is called inhibition is the change of the read-out against control, counted positive when it falls. High values mean a strong effect, low ones a weak effect. In the case of `CCC(=C(c1ccccc1)c1ccccc1)c1ccc(OC(C)=O)c(OC(C)=O)c1`, the results for the T/C in the experiment with Mus musculus [1] and in the experiment on Mus musculus [2] were 115% and 9%, respectively. Moreover, the inhibition in experiment [4] was 18%.

`CC/C(=C(/c1ccccc1)c1cccc(OC(C)=O)c1)c1ccc(OC(C)=O)c(OC(C)=O)c1`: the T/C with Mus musculus [1] is recorded as 123%; with Mus musculus [2], 2%. Moreover, in experiment [3], the estrogenic effect is 61%.

Take `CC/C(=C(\c1ccccc1)c1ccc(OC(C)=O)c(OC(C)=O)c1)c1ccccc1`: the T/C was found to be 107% in the experiment with Mus musculus [1] and 19% in the experiment on Mus musculus [2]. This molecule also registered an estrogenic effect in experiment [3] of 77%.

With `CC/C(=C(/c1ccccc1)c1ccc(OC(C)=O)c(OC(C)=O)c1)c1cccc(OC(C)=O)c1`, the values for the T/C with Mus musculus [1] and in the experiment on Mus musculus [2] were 103% and 35%, respectively.

For the molecule `CC/C(=C(/c1ccccc1)c1ccc(OC(C)=O)c(OC(C)=O)c1)c1ccc(OC(C)=O)cc1`, the T/C came to 113% in the experiment with Mus musculus [1] and 22% with Mus musculus [2].

In the case of `CC/C(=C(/c1ccccc1)c1ccc(OC(C)=O)c(OC(C)=O)c1)c1ccc(OC(C)=O)c(OC(C)=O)c1`, the T/C was determined as 99% in the experiment with Mus musculus [1] and 84% with Mus musculus [2]. For the same molecule, the estrogenic effect in experiment [3] came to 67%.

Consider `CCC(=C(c1ccc(OC(C)=O)c(OC(C)=O)c1)c1ccc(OC(C)=O)c(OC(C)=O)c1)c1ccccc1`, for which the T/C with Mus musculus [1] is listed as 107%; in the experiment with Mus musculus [2] it was 134%. For the same molecule, the inhibition in experiment [5] is 54%. In addition, in experiment [3], the estrogenic effect was determined as 13%.

Regarding `CC/C(=C(\c1ccccc1)c1ccc(OCCN(C)C)cc1)c1ccccc1` [TAMOXIFEN], the T/C in the experiment with Mus musculus [1] is listed as 92%; with Mus musculus [2], 10%.

As to `CC/C(=C(\c1ccccc1)c1ccc(OC(C)=O)c(OC(C)=O)c1)c1ccc(OC(C)=O)c(OC(C)=O)c1`, the T/C in the experiment on Mus musculus [1] is on record as 90%; in the experiment on Mus musculus [2], 75%. This molecule yielded an estrogenic effect in experiment [3] of 77%.

Take `CC/C(=C(/c1ccc(OC(C)=O)cc1)c1ccc(OC(C)=O)c(OC(C)=O)c1)c1ccccc1`: the T/C with Mus musculus [1] is recorded as 99%; in the experiment on Mus musculus [2] it was 44%. The inhibition in experiment [6] was found to be 0%.

On to `CC/C(=C(\c1ccccc1)c1ccc(OC(C)=O)cc1)c1ccc(OC(C)=O)c(OC(C)=O)c1`, for which the T/C in the experiment with Mus musculus [1] came to 195%; in the experiment on Mus musculus [2] it was 1%.

As for `CC/C(=C(\c1ccccc1)c1cccc(OC(C)=O)c1)c1ccc(OC(C)=O)c(OC(C)=O)c1`, the T/C in the experiment with Mus musculus [1] amounted to 87%; in the experiment with Mus musculus [2] it was 30%. In experiment [7], this molecule displayed an inhibition of 53%. This molecule yielded an estrogenic effect in experiment [3] of 63%.

Take `CC/C(=C(/c1ccccc1)c1ccc(OC(C)=O)cc1)c1ccc(OC(C)=O)c(OC(C)=O)c1`: the T/C in the experiment with Mus musculus [1] is on record as 183%; in the experiment with Mus musculus [2], 2%.

Consider `CCC(=C(c1ccc(OC(C)=O)cc1)c1ccc(OC(C)=O)c(OC(C)=O)c1)c1ccccc1`, for which the inhibition in experiment [5] came out at 61%.

Turning to `CC/C(=C(\c1ccc(OC(C)=O)cc1)c1ccc(OC(C)=O)c(OC(C)=O)c1)c1ccccc1`, the results for the T/C in the experiment with Mus musculus [1] and in the experiment on Mus musculus [2] were 125% and 23%, respectively. Besides, the inhibition in experiment [6] is 38%.

The record behind these values is ChEMBL document CHEMBL1123328, “Catechol estrogens of the 1,1,2-triphenylbut-1-ene type: relationship between structure, estradiol receptor affinity, estrogenic and antiestrogenic properties, and mammary tumor inhibiting activities” (1986).
